Source: ChEMBL document CHEMBL3272173, “Synthesis and biological activity of peptide antagonists of luliberin (luteinizing hormone-releasing hormone)” (J Med Chem, 1979)
“And” between values parts separate entries of the source, which are not always exact repeats. Equal entries are not always repeated. Peptide text beside a SMILES is read from it. * marks the point of attachment. Cbz = O=C(OCc1ccccc1)*; Boc = CC(C)(C)OC(=O)*; NHBn = c1ccc(CN*)cc1; Bn = c1ccc(C*)cc1

What was measured:
[1] = test system: Rattus norvegicus; test: Antiovulatory activity in CD rat assessed as blockade of ovulation at 1 mg, sc administered as six doses at 1200, 1230, 1300, 1350, 1400 and 1450 hrs during proestrus stage measured during estrus stage by dissecting microscopic analysis; type: functional
Summary of the method: (§1)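 Cycling Charles River CD rats were given six subcutaneous injections of analogue in 0.1 mL propylene glycol on the afternoon of proestrus, and controls received vehicle alone. Rats were killed the next morning (estrus). Ovulating animals were scored and ova in the oviducts were counted under a dissecting microscope.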

[2] = target: T1, Gonadotropin-releasing hormone receptor (Rattus norvegicus) (UniProt P30969); test: In vitro antagonist activity at GNRHR in CD rat anterior pituitary gland assessed as ratio of molar concentration of compound to LH-RH for inhibition of LH-RH-stimulated LH release after 4 hrs by radioimmunoassay
T1 sequence (whole entry): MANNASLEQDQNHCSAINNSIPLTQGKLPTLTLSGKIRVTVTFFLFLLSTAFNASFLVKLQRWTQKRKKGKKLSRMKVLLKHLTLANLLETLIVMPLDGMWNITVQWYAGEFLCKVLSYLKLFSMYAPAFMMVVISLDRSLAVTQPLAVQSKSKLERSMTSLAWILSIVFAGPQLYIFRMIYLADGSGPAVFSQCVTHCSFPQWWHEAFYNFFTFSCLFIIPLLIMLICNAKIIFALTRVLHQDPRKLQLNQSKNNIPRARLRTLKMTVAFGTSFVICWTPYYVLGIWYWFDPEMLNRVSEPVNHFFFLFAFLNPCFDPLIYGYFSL
Summary of the method: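 Monolayers were cultured 4 days from dissociated anterior pituitary cells of diestrus CD rats. They were exposed in duplicate to LH-RH (2-5 × 10^-10 M) plus multiple analogue concentrations in serum-free DME for 4 h at 37 °C. LH in the medium was measured by radioimmunoassay. The ED50 molar ratio is the analogue:LH-RH molar ratio giving 50% inhibition of LH-RH-stimulated LH release.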

[3] = target: T1, Gonadotropin-releasing hormone receptor (Rattus norvegicus); test: In vitro antagonist activity at GNRHR in CD rat anterior pituitary gland assessed as inhibition of LH-RH-stimulated LH release at compound to LH-RH molar ratio of 100 after 4 hrs by radioimmunoassay; settings: concentration not given here
Summary of the method: (§2)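 Anterior pituitaries from diestrus CD rats (200-250 g) were dissociated enzymatically (collagenase, hyaluronidase, then Viokase). Cells were cultured 4 days at 1.67 × 10^5 cells/mL in DME with 10% horse serum and 2.5% fetal calf serum, then washed serum-free. Duplicate cultures received LH-RH (2-5 × 10^-10 M) with a single analogue concentration in serum-free DME for 4 h at 37 °C. LH in the medium was measured by RIA and reported as % inhibition of LH-RH-stimulated release.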

[4] = test system: Rattus norvegicus; test: Antiovulatory activity in sc dosed CD rat assessed as blockade of ovulation administered as six doses at 1200, 1230, 1300, 1350, 1400 and 1450 hrs during proestrus stage measured during estrus stage by dissecting microscopic analysis; type: functional; summary of the method: as §1
[5] = target: T1, Gonadotropin-releasing hormone receptor (Rattus norvegicus); test: In vitro antagonist activity at GNRHR in CD rat anterior pituitary gland assessed as inhibition of LH-RH-stimulated LH release at compound to LH-RH molar ratio of 10 after 4 hrs by radioimmunoassay; settings: concentration not given here; summary of the method: as §2
[6] = target: T1, Gonadotropin-releasing hormone receptor (Rattus norvegicus); test: In vitro antagonist activity at GNRHR in CD rat anterior pituitary gland assessed as inhibition of LH-RH-stimulated LH release at compound to LH-RH molar ratio of 20 after 4 hrs by radioimmunoassay; settings: concentration not given here; summary of the method: as §2
[7] = target: T1, Gonadotropin-releasing hormone receptor (Rattus norvegicus); test: In vitro antagonist activity at GNRHR in CD rat anterior pituitary gland assessed as inhibition of LH-RH-stimulated LH release at compound to LH-RH molar ratio of 2800 after 4 hrs by radioimmunoassay; settings: concentration not given here; summary of the method: as §2
[8] = target: T1, Gonadotropin-releasing hormone receptor (Rattus norvegicus); test: In vitro antagonist activity at GNRHR in CD rat anterior pituitary gland assessed as inhibition of LH-RH-stimulated LH release at compound to LH-RH molar ratio of 10000 after 4 hrs by radioimmunoassay; settings: concentration not given here; summary of the method: as §2

Molecule	inhibition (INH) [1]	ED50 [2]	inhibition [3]	ED50 [4]	inhibition [5]	inhibition [6]	inhibition [7]	inhibition [8]
CC(C)C[C@H](NC(=O)CNC(=O)[C@H](Cc1ccc(O)cc1)NC(=O)[C@H](CO)NC(=O)[C@H](Cc1c[nH]c2ccccc12)NC(=O)[C@H](CCC(=O)NCc1ccccc1)NC(=O)OCc1ccccc1)C(=O)N[C@@H](CCCNC(=N)N)C(=O)N1CCC[C@H]1C(=O)NCC(N)=O.Cl (HELM PEPTIDE1{[O=C(OCc1ccccc1)[*:2]].E.W.S.Y.G.L.R.P.G.[am]}|CHEM1{[c1ccc(CN[*:1])cc1]}$PEPTIDE1,CHEM1,2:R3-1:R1$$$V2.0)	40%	360 molar ratio	96%	>1 mg				
CC(=O)O.CCNC(=O)[C@@H]1CCCN1C(=O)[C@H](CCCNC(=N)N)NC(=O)[C@H](CC(C)C)NC(=O)[C@@H](Cc1ccccc1)NC(=O)[C@H](Cc1ccc(O)cc1)NC(=O)[C@H](CO)NC(=O)[C@H](Cc1c[nH]c2ccccc12)NC(=O)[C@H](CCC(=O)NCc1ccccc1)NC(=O)OCc1ccccc1	0%	2.7 molar ratio and 1.3 molar ratio		>1 mg	62%	71%		
COc1ccc(COC(=O)N[C@@H](COCc2ccccc2)C(=O)N[C@@H](Cc2c[nH]c3ccccc23)C(=O)N[C@@H](CO)C(=O)N[C@@H](Cc2ccc(O)cc2)C(=O)N[C@H](Cc2ccccc2)C(=O)N[C@@H](CC(C)C)C(=O)N[C@@H](CCCNC(=N)N)C(=O)N2CCC[C@H]2C(=O)NCC(N)=O)cc1.Cl	40%	1.3 molar ratio		>1 mg	100%			
CCNC(=O)[C@@H]1CCCN1C(=O)[C@H](CCCNC(=N)N)NC(=O)[C@H](CC(C)C)NC(=O)CNC(=O)[C@H](Cc1ccc(O)cc1)NC(=O)[C@H](CO)NC(=O)[C@H](Cc1c[nH]c2ccccc12)NC(=O)[C@@H](CC(C)C)NC(=O)OCc1ccccc1							51%	
CCNC(=O)[C@@H]1CCCN1C(=O)[C@H](CCCNC(=N)N)NC(=O)[C@H](CC(C)C)NC(=O)[C@@H](CCCNC(=N)N)NC(=O)[C@H](Cc1ccc(O)cc1)NC(=O)[C@H](CO)NC(=O)[C@H](Cc1c[nH]c2ccccc12)NC(=O)[C@H](CCC(N)=O)NC(=O)OCc1ccccc1.Cl	0%	20 molar ratio		>1 mg			86%	
CC(C)C[C@H](NC(=O)CNC(=O)[C@H](Cc1ccc(O)cc1)NC(=O)[C@H](CO)NC(=O)[C@H](Cc1c[nH]c2ccccc12)NC(=O)[C@@H](Cc1ccccc1)NC(=O)OCc1ccccc1)C(=O)N[C@@H](CCCNC(=N)N)C(=O)N1CCC[C@H]1C(=O)NCC(N)=O.Cl	0%			>1 mg			76%	
CC(C)C[C@H](NC(=O)CNC(=O)[C@H](Cc1ccc(O)cc1)NC(=O)[C@H](CO)NC(=O)[C@H](Cc1c[nH]c2ccccc12)NC(=O)[C@@H]1CCC(=O)N1)C(=O)N[C@@H](CCCNC(=N)N)C(=O)N1CCC[C@H]1C(=O)NCC(N)=O (HELM PEPTIDE1{[Glp].W.S.Y.G.L.R.P.G.[am]}$$$$V2.0)								60%
H-HWSYGLRPG-NH2								42%
H-WSYGLRPG-NH2								15%
CC(=O)O.CCNC(=O)[C@@H]1CCCN1C(=O)[C@H](CCCNC(=N)N)NC(=O)[C@H](CC(C)C)NC(=O)[C@@H](Cc1ccc(OC)cc1)NC(=O)[C@H](Cc1ccc(O)cc1)NC(=O)[C@H](CO)NC(=O)[C@H](Cc1c[nH]c2ccccc12)NC(=O)[C@H](COCc1ccccc1)NC(=O)OCc1ccccc1	100%			0.1 mg		100%		
CC(C)C[C@H](NC(=O)OCc1ccccc1)C(=O)N[C@@H](Cc1c[nH]c2ccccc12)C(=O)N[C@@H](CO)C(=O)N[C@@H](Cc1ccc(O)cc1)C(=O)N[C@H](CC(N)=O)C(=O)N[C@@H](CC(C)C)C(=O)N[C@@H](CCCNC(=N)N)C(=O)N1CCC[C@H]1C(=O)NCC(N)=O.Cl	0%	134 molar ratio	42%	>1 mg				
CCNC(=O)[C@@H]1CCCN1C(=O)[C@H](CCCNC(=N)N)NC(=O)[C@H](CC(C)C)NC(=O)CNC(=O)[C@H](Cc1ccc(O)cc1)NC(=O)[C@H](CO)NC(=O)[C@H](Cc1c[nH]c2ccccc12)NC(=O)[C@H](CCC(=O)NCc1ccccc1)NC(=O)OCc1ccccc1.Cl (Cbz-E(NHBn)WSYGLRP-NHEt)	20%	350 molar ratio	88%	>1 mg				
CC(=O)O.CC(C)C[C@H](NC(=O)[C@@H](Cc1ccccc1)NC(=O)[C@H](Cc1ccc(O)cc1)NC(=O)[C@H](CO)NC(=O)[C@H](Cc1c[nH]c2ccccc12)NC(=O)[C@H](COCc1ccccc1)NC(=O)OCc1ccccc1)C(=O)N[C@@H](CCCNC(=N)N)C(=O)N1CCC[C@H]1C(=O)N(C)C	40%	5.9 molar ratio		>3 mg		100%		
CCNC(=O)[C@@H]1CCCN1C(=O)[C@H](CCCNC(=N)N)NC(=O)[C@H](CC(C)C)NC(=O)CNC(=O)[C@H](Cc1ccc(O)cc1)NC(=O)[C@H](CO)NC(=O)[C@H](Cc1c[nH]c2ccccc12)NC(=O)[C@H](COCc1ccccc1)NC(=O)OC(C)(C)C (Boc-S(Bn)WSYGLRP-NHEt)							40%	
CCNC(=O)[C@@H]1CCCN1C(=O)[C@H](CCCNC(=N)N)NC(=O)[C@H](CC(C)C)NC(=O)[C@@H](Cc1c[nH]c2ccccc12)NC(=O)[C@H](Cc1ccc(O)cc1)NC(=O)[C@H](CO)NC(=O)[C@H](Cc1c[nH]c2ccccc12)NC(=O)[C@H](CCC(N)=O)NC(=O)OCc1ccccc1.Cl	20%	3.9 molar ratio	100%	>1 mg				
CC(C)C[C@H](NC(=O)CNC(=O)[C@H](Cc1ccc(O)cc1)NC(=O)[C@H](CO)NC(=O)[C@H](Cc1c[nH]c2ccccc12)NC(=O)[C@@H]1CCCN1C=O)C(=O)N[C@@H](CCCNC(=N)N)C(=O)N1CCC[C@H]1C(=O)NCC(N)=O (HELM PEPTIDE1{[O=C[*:2]].P.W.S.Y.G.L.R.P.G.[am]}$$$$V2.0)								53%
CCNC(=O)[C@@H]1CCCN1C(=O)[C@H](CCCNC(=N)N)NC(=O)[C@H](CC(C)C)NC(=O)[C@@H](Cc1ccccc1)NC(=O)[C@H](Cc1ccc(O)cc1)NC(=O)[C@H](CO)NC(=O)[C@H](Cc1c[nH]c2ccccc12)NC(=O)[C@H](CC(C)C)NC(=O)OCc1ccccc1.Cl	0%	3 molar ratio		>1 mg		100%		
CC(C)C[C@H](NC(=O)CNC(=O)[C@H](Cc1ccc(O)cc1)NC(=O)[C@H](CO)NC(=O)[C@H](Cc1c[nH]c2ccccc12)NC(=O)[C@H](Cc1ccc(OCc2ccccc2)cc1)NC(=O)OCc1ccccc1)C(=O)N[C@@H](CCCNC(=N)N)C(=O)N1CCC[C@H]1C(=O)NCC(N)=O.Cl (Cbz-Y(Bn)WSYGLRPG-NH2)	20%			>1 mg			74%	
CC(C)C[C@H](NC(=O)CNC(=O)[C@H](Cc1ccc(O)cc1)NC(=O)[C@H](CO)NC(=O)[C@H](Cc1c[nH]c2ccccc12)NC(=O)[C@H](Cc1cnc[nH]1)NC(=O)OCc1ccccc1)C(=O)N[C@@H](CCCNC(=N)N)C(=O)N1CCC[C@H]1C(=O)NCC(N)=O (HELM PEPTIDE1{[O=C(OCc1ccccc1)[*:2]].H.W.S.Y.G.L.R.P.G.[am]}$$$$V2.0)								58%
CC(C)C[C@H](NC(=O)CNC(=O)[C@H](Cc1ccc(O)cc1)NC(=O)[C@H](CO)NC(=O)[C@H](Cc1c[nH]c2ccccc12)NC(=O)OCc1ccccc1)C(=O)N[C@@H](CCCNC(=N)N)C(=O)N1CCC[C@H]1C(=O)NCC(N)=O.Cl (HELM PEPTIDE1{[O=C(OCc1ccccc1)[*:2]].W.S.Y.G.L.R.P.G.[am]}$$$$V2.0)	20%			>1 mg				68%
CC(C)C[C@H](NC(=O)[C@@H](CC(C)C)NC(=O)[C@H](Cc1ccc(O)cc1)NC(=O)[C@H](CO)NC(=O)[C@H](Cc1c[nH]c2ccccc12)NC(=O)[C@H](Cc1ccc(OCc2ccccc2)cc1)NC(=O)OCc1ccccc1)C(=O)N[C@@H](CCCNC(=N)N)C(=O)N1CCC[C@H]1C(=O)NCC(N)=O.Cl	0%	7 molar ratio		>1 mg		57%		
